Results: ChEMBL document CHEMBL1255454, “Systematic approach to optimizing specifically targeted antimicrobial peptides against Streptococcus mutans” (2010)
Converted amounts (≈) assume the structure as drawn. The source made the active and inactive calls. No cut-off for these calls is given here. Square brackets hold non-standard residues; d marks the D form. Peptide text beside a SMILES is read from it. Aoc = NCCCCCCCC(=O)O

Experiments:
Pseudomonas aeruginosa = experiment: Antimicrobial activity against Pseudomonas aeruginosa PAK after 16 to 20 hrs by broth microdilution assay; format: functional
Method in brief: (§1)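 Broth microdilution. Twofold peptide dilutions were made in 50% BHI–50% sterile water for oral streptococci and in 1× Mueller-Hinton broth for the other bacteria. First round 500 to 0.97 µg/ml; a second round of 64 to 0.5 µg/ml was run in some cases, reporting its mode. Inoculum ~1 × 10^5 CFU/ml, 37°C for 16–20 h. Read A600; MIC taken as complete inhibition or ≥90% turbidity reduction versus peptide-free control.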

Staphylococcus aureus = experiment: Antimicrobial activity against methicillin-resistant Staphylococcus aureus after 16 to 20 hrs by broth microdilution assay; format: functional
Method in brief: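 MRSA grown aerobically in BHI at 37°C. Broth microdilution: 2-fold peptide dilutions in 1× Mueller-Hinton broth, first round 500 to 0.97 µg/ml; if activity below 62.5 µg/ml, sometimes a second round at 64 to 0.5 µg/ml, reporting the mode. Inoculum ~1 × 10^5 CFU/ml, 37°C for 16-20 h. A600 read. MIC = lowest concentration giving complete inhibition or ≥90% turbidity reduction versus peptide-free control.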

Streptococcus mutans [1] = experiment: Antimicrobial activity against Streptococcus mutans UA159 after 16 to 20 hrs by broth microdilution assay; format: functional; method in brief: as §1
Streptococcus sanguinis [2] = experiment: Antimicrobial activity against Streptococcus sanguinis NY101 after 16 to 20 hrs by broth microdilution assay; format: functional; method in brief: as §1
Streptococcus sobrinus = experiment: Antimicrobial activity against Streptococcus sobrinus ATCC 33478 after 16 to 20 hrs by broth microdilution assay; format: functional; method in brief: as §1
Enterococcus faecalis = experiment: Antimicrobial activity against Enterococcus faecalis after 16 to 20 hrs by broth microdilution assay; format: functional; method in brief: as §1
Escherichia coli = experiment: Antimicrobial activity against Escherichia coli W3110 after 16 to 20 hrs by broth microdilution assay; format: functional; method in brief: as §1
Streptococcus mitis [3] = experiment: Antimicrobial activity against Streptococcus mitis ATCC 903 after 16 to 20 hrs by broth microdilution assay; format: functional; method in brief: as §1
Streptococcus sanguinis [4] = experiment: Antimicrobial activity against Streptococcus sanguinis NY101 at 25 ug/ml after 30 mins by time-kill assay; format: functional, organism-based
Method in brief: (§2)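 Time-kill. Overnight cultures were diluted in BHI to A600 0.08 and treated with peptide at 25 µg/ml for 30 s to 2 h. Aliquots were diluted 1:50 in BHI, held on ice, plated and counted after 24 h as surviving CFU/ml. Three independent experiments, mean with SD; unpaired Student t test.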

Streptococcus mitis [5] = experiment: Antimicrobial activity against Streptococcus mitis ATCC 903 at 25 ug/ml after 30 mins by time-kill assay; format: functional, organism-based; method in brief: as §2
Streptococcus mutans [6] = experiment: Antimicrobial activity against Streptococcus mutans UA159 at 25 ug/ml after 30 mins by time-kill assay; format: functional; method in brief: as §2
[7] = system: Streptococcus gordonii str. Challis; experiment: Antimicrobial activity against Streptococcus gordonii Challis DL1 at 25 ug/ml after 30 mins by time-kill assay; format: functional; method in brief: as §2
[8] = Antimicrobial activity against Streptococcus gordonii Challis DL1 after 16 to 20 hrs by broth microdilution assay; format: functional, Streptococcus gordonii str. Challis; method in brief: as §1
Streptococcus mitis [9] = experiment: Antimicrobial activity against Streptococcus mitis assessed as inhibition of bacterial biofilm formation at 50 uM after 10 mins; format: functional
Method in brief: (§3)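 Mixed-species biofilms were grown 24 h at 37°C anaerobically in TH with 50% filter-sterilized pooled human saliva and 1% sucrose. Inoculum: S. mutans JM11 at 1 × 10^6 CFU/well plus S. oralis, S. gordonii, S. sanguinis, S. mitis and S. salivarius at 2 × 10^5 CFU/well each. Survivors were plated on TH agar for total streptococci and on TH agar with 800 µg/ml spectinomycin for JM11. Detection limit 100 CFU/ml.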

Streptococcus gordonii = experiment: Antimicrobial activity against Streptococcus gordonii assessed as inhibition of bacterial biofilm formation at 50 uM after 10 mins; format: functional; method in brief: as §3
Streptococcus mutans [10] = experiment: Antimicrobial activity against Streptococcus mutans JM11 assessed as inhibition of bacterial biofilm formation at 50 uM after 10 mins; format: functional; method in brief: as §3
Streptococcus sanguinis [11] = experiment: Antimicrobial activity against Streptococcus sanguinis assessed as inhibition of bacterial biofilm formation at 50 uM after 10 mins; format: functional; method in brief: as §3
Streptococcus mutans [12] = experiment: Antimicrobial activity against Streptococcus mutans UA159 assessed as inhibition of viability of bacterial biofilm at 25 ug/ml treated for 1 min measured after 4 hrs; format: functional
Method in brief: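 S. mutans biofilms were seeded from overnight culture diluted 1:50 in TH broth with 0.5% sucrose, centrifuged, and grown 4 h anaerobically at 37°C. They were exposed to peptide in 1× PBS for about 1 min, washed, and given fresh TH broth without sucrose. Recovery was read as A600 after 4 h anaerobic incubation at 37°C. Three experiments; unpaired t test.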

Streptococcus salivarius = experiment: Antimicrobial activity against Streptococcus salivarius assessed as inhibition of bacterial biofilm formation at 50 uM after 10 mins; format: functional; method in brief: as §3
Streptococcus oralis = experiment: Antimicrobial activity against Streptococcus oralis assessed as inhibition of bacterial biofilm formation at 50 uM after 10 mins; format: functional; method in brief: as §3
Streptococcus mutans [13] = experiment: Antimicrobial activity against Streptococcus mutans UA159 assessed as inhibition of bacterial biofilm formation at 25 uM after 3 mins by fluorescence assay; format: functional
Method in brief: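 S. mutans UA159 overnight culture was diluted 1:5,000 in TH with 1% sucrose and grown as biofilm for 24 h. Biofilms were exposed 3 min at room temperature to 25 µM fluorescein-labelled peptide in HEPES/NaHCO3/NaCl/MgCl2 buffer with 0.1% CTAB, pH 7.4, then washed twice. Green fluorescence images were taken and biofilm-associated green pixels quantified as binding intensity units.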

Molecule	MIC (Pseudomonas aeruginosa)	MIC (Staphylococcus aureus)	MIC (Streptococcus mutans [1])	MIC (Streptococcus sanguinis [2])	MIC (Streptococcus sobrinus)	MIC (Enterococcus faecalis)	MIC (Escherichia coli)	MIC (Streptococcus mitis [3])	MIC [8]	inhibition (Streptococcus mutans [13])	other results
CC[C@H](C)[C@H](NC(=O)[C@H](Cc1ccccc1)NC(=O)[C@H](Cc1cnc[nH]1)NC(=O)[C@H](CCCCN)NC(=O)[C@@H](NC(=O)[C@H](Cc1ccccc1)NC(=O)[C@@H]1CCCN1C(=O)[C@H](Cc1ccc(O)cc1)NC(=O)[C@@H]1CCCN1C(=O)[C@H](Cc1ccccc1)NC(=O)[C@@H](Cc1cnc[nH]1)NC(=O)[C@@H](CC(C)C)NC(=O)[C@@H](Cc1cnc[nH]1)NC(=O)[C@@H](Cc1ccccc1)NC(=O)[C@@H](Cc1cnc[nH]1)NC(=O)[C@H](N)Cc1ccccc1)[C@@H](C)CC)C(=O)N[C@@H](Cc1cnc[nH]1)C(=O)N[C@@H](CCCNC(=N)N)C(=O)N[C@@H](Cc1ccccc1)C(N)=O	125 mg/L (≈ 48.7 µM)	> 500 mg/L	32 mg/L (≈ 12.5 µM)	62.5 mg/L (≈ 24.3 µM)	62.5 mg/L (≈ 24.3 µM)	250 mg/L (≈ 97.4 µM)	125 mg/L (≈ 48.7 µM)				
CC[C@H](C)[C@H](NC(=O)[C@H](Cc1ccccc1)NC(=O)[C@H](Cc1cnc[nH]1)NC(=O)[C@H](CCCCN)NC(=O)[C@@H](NC(=O)[C@@H](N)Cc1ccccc1)[C@@H](C)CC)C(=O)N[C@@H](Cc1cnc[nH]1)C(=O)N[C@@H](CCCNC(=N)N)C(=O)N[C@@H](Cc1ccccc1)C(=O)NCCCCCCCC(=O)N[C@@H](CCCNC(=N)N)C(=O)N[C@@H](Cc1c[nH]c2ccccc12)C(=O)N[C@@H](CCCNC(=N)N)C(=O)N[C@@H](Cc1c[nH]c2ccccc12)C(=O)N[C@@H](CCCNC(=N)N)C(=O)N[C@@H](Cc1c[nH]c2ccccc12)C(=O)N[C@@H](Cc1ccccc1)C(N)=O (H-FIKHFIHRF[Aoc]RWRWRWF-NH2)	62.5 mg/L (≈ 24.4 µM)	32 mg/L (≈ 12.5 µM)	8 mg/L (≈ 3.13 µM)	32 mg/L (≈ 12.5 µM)				16 mg/L (≈ 6.25 µM)	32 mg/L (≈ 12.5 µM)		Activity (Streptococcus sanguinis [4]): Active; Activity (Streptococcus mitis [5]): Active; Activity (Streptococcus mutans [6]): Active; Activity [7]: Active
N=C(NCCCCCCNC(=N)NC(=N)Nc1ccc(Cl)cc1)NC(=N)Nc1ccc(Cl)cc1 [CHLORHEXIDINE]											inhibition at 50 µM (Streptococcus mitis [9]): 95%; inhibition at 50 µM (Streptococcus gordonii): 95%; inhibition at 50 µM (Streptococcus mutans [10]; JM11, 10 min): 95%; inhibition at 50 µM (Streptococcus sanguinis [11]): 95%; inhibition (Streptococcus mutans [12]): Active; inhibition at 50 µM (Streptococcus salivarius): 95%; inhibition at 50 µM (Streptococcus oralis): 95%
H-AAKHAAHRA-NH2	> 500 mg/L	> 500 mg/L	> 500 mg/L	> 500 mg/L	> 500 mg/L	> 500 mg/L	> 500 mg/L	> 500 mg/L	> 500 mg/L	inactive	
H-FHFHLHFASASAFIKHFIHRF-NH2	125 mg/L	62.5 mg/L	16 mg/L	32 mg/L	32 mg/L	62.5 mg/L	62.5 mg/L				
H-FHFHLHFGGGFIKHFIHRF-NH2	62.5 mg/L	125 mg/L	32 mg/L	62.5 mg/L	62.5 mg/L	62.5 mg/L	62.5 mg/L				
H-FHFHLHFPSGSPFIKHFIHRF-NH2	> 500 mg/L	> 500 mg/L	62.5 mg/L	62.5 mg/L	62.5 mg/L	250 mg/L	125 mg/L			Active	
H-FHFHLHFPSPSPFIKHFIHRF-NH2	125 mg/L	> 500 mg/L	32 mg/L	125 mg/L	125 mg/L	250 mg/L	62.5 mg/L				
H-FHFHLHFSATFIKHFIHRF-NH2	125 mg/L	125 mg/L	16 mg/L	62.5 mg/L	250 mg/L	62.5 mg/L	125 mg/L			Active	
H-FIKHFIHRF-NH2	> 500 mg/L	> 500 mg/L	125 mg/L	125 mg/L	125 mg/L	> 500 mg/L	> 500 mg/L	> 500 mg/L	> 500 mg/L	Active	
H-FIKHFIHRFGGGRWRWRWF-NH2	62.5 mg/L	32 mg/L	8 mg/L	32 mg/L				32 mg/L	32 mg/L	Active	inhibition (Streptococcus mutans [10]): Active; Activity (Streptococcus sanguinis [4]): Active; Activity (Streptococcus mitis [5]): Active; Activity (Streptococcus mutans [6]): Active; inhibition (Streptococcus mutans [12]): Active; Activity [7]: Active
H-FIKHFIHRFSATRWRWRWF-NH2	62.5 mg/L	125 mg/L	8 mg/L	32 mg/L				16 mg/L	32 mg/L	Active	inhibition (Streptococcus mitis [9]): inactive; inhibition (Streptococcus gordonii): inactive; inhibition (Streptococcus mutans [10]): Active; inhibition (Streptococcus sanguinis [11]): inactive; inhibition (Streptococcus mutans [12]): Active; inhibition (Streptococcus salivarius): inactive; inhibition (Streptococcus oralis): inactive
H-LIKHILHRL-NH2	> 500 mg/L	> 500 mg/L	125 mg/L	> 500 mg/L	> 500 mg/L	> 500 mg/L	> 500 mg/L	> 500 mg/L	> 500 mg/L	Active	
H-LIKHILHRLGGGFHFHLHF-NH2	250 mg/L	62.5 mg/L	16 mg/L	62.5 mg/L	32 mg/L	32 mg/L	250 mg/L				
H-RWRWRWF-NH2	32 mg/L	32 mg/L	4 mg/L	32 mg/L				32 mg/L	32 mg/L	Active	inhibition (Streptococcus mitis [9]): inactive; inhibition (Streptococcus gordonii): inactive; Activity (Streptococcus sanguinis [4]): Active; Activity (Streptococcus mitis [5]): Active; Activity (Streptococcus mutans [6]): Active; inhibition (Streptococcus sanguinis [11]): inactive; inhibition (Streptococcus mutans [12]): Active; Activity [7]: Active; inhibition (Streptococcus salivarius): inactive; inhibition (Streptococcus oralis): inactive
H-WWHSWWSTW-NH2	> 125 mg/L	> 125 mg/L	125 mg/L	125 mg/L	125 mg/L	> 125 mg/L	125 mg/L	125 mg/L	125 mg/L	Active	
H-WWKDWWERW-NH2	> 500 mg/L	> 500 mg/L	> 500 mg/L	> 500 mg/L	> 500 mg/L	> 500 mg/L	> 500 mg/L	> 500 mg/L	> 500 mg/L	Active	
H-WWQDWWNEW-NH2	> 500 mg/L	> 500 mg/L	> 500 mg/L	> 500 mg/L	> 500 mg/L	> 500 mg/L	> 500 mg/L	> 500 mg/L	> 500 mg/L	Active	
H-WWSYWWTQW-NH2	> 125 mg/L	> 125 mg/L	125 mg/L	125 mg/L	125 mg/L	> 125 mg/L	125 mg/L	125 mg/L	125 mg/L	Active	
H-WWYNWWQDW-NH2	> 500 mg/L	> 500 mg/L	> 500 mg/L	> 500 mg/L	> 500 mg/L	> 500 mg/L	> 500 mg/L	> 500 mg/L	> 500 mg/L		
